Results reported in publication PMC2797757 (Journal of medicinal chemistry, 2009).
Entries after “also recorded” stand apart in the source; their conditions may differ.

Tests used:
[1] = system: MCF-7 human breast carcinoma cells; test: Growth of MCF-7 cells; type: cell-based; settings: MCF7, 48 h, read-out: MCF-7 IC50 ± SD
[2] = system: Saccharomyces cerevisiae BY4741 wild type strain; test: Yeast toxicity protocol; type: cell-based; settings: 20 μM, growth recorded after 3 days at 28 °C; for effect on viability/growth of BY4741 strain cells: 18 h incubation; for serial dilution to which cell growth was limited: 10-fold serial cell dilution
Method in brief: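 S. cerevisiae BY4741 (MATa his3Δ1 leu2Δ0 met15Δ0 ura3Δ0) grown at 28 °C in SD minimal medium with 2% glucose. Exponential cells (5 × 10^6/mL) exposed to 20 μM for 18 h at 28 °C, then centrifuged, washed twice with water and resuspended in SD. Serial 10-fold dilutions incubated overnight at 28 °C, spotted on YPD plates, and growth scored after 3 days at 28 °C.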

tubulin = test: [3H]Colchicine binding assay; set-up: species or system bovine; settings: Tubulin 1 μM; [3H]colchicine and inhibitor both 5 μM
[3] = system: HeLa cervical cancer cells; test: Cell viability/proliferation assay, HeLa; type: cell-based, human; settings: 24 h, control cells = 100%
Method in brief: (§1)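 Cells grown at 37 °C, 5% CO2, in D-MEM with 10% fetal calf serum, 4 mM glutamine and 2 mM pyruvate; HCT116/chr3 also got 500 μg/mL G418. Seeded at 1 × 10^3 cells/well and treated 24 h later for 24 h from a 10 mM DMSO stock. Vehicle control was 1% DMSO. Tetrazolium reagent added for 4 h at 37 °C, then absorbance read at 492 nm. Quadruplicate, three repeats; results are % of control, mean ± SD.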

[4] = system: HCT116/chr3 human colon cancer cells; test: Cell viability/proliferation assay, HCT116/chr3; type: cell-based; settings: 24 h, control cells = 100%
Method in brief: as §1

[5] = system: HEK, human embryonic kidney 293 cells; test: Growth inhibition, MTT, HEK; type: cell-based; settings: read-out: HEK IC50 ± SD; MTT method; incubation 48 h
[6] = system: U937, human leukemic monocyte lymphoma cells; test: Growth inhibition, MTT, U937; type: cell-based; settings: read-out: U937 IC50 ± SD; MTT method; incubation 48 h
[7] = system: HAOSMC: human aortic smooth muscle cells; test: Growth inhibition of nontransformed cells, HAOSMC; type: cell-based; settings: read-out: HAOSMC IC50 ± SD
[8] = system: PtK2: potorous tridactylis kidney epithelial cells; test: Growth inhibition of nontransformed cells, PtK2; type: cell-based, Potorus tridactylis; settings: read-out: PtK2 IC50 ± SD
[9] = system: A10, rat embryonic aortic smooth muscle cells; test: Growth inhibition of nontransformed cells, A10; type: cell-based; settings: read-out: A10 IC50 ± SD
[10] = system: HUVEC: human umbilical vein endothelial cells; test: Growth inhibition of nontransformed cells, HUVEC; type: cell-based; settings: read-out: HUVEC IC50 ± SD
[11] = system: M14, human melanoma cells; test: Growth inhibition, MTT, M14; type: cell-based; settings: read-out: M14 IC50 ± SD; MTT method; incubation 48 h
HEK cells = test: Time-lapse microscopy, HEK cell morphology and growth; type: cell-based, human; settings: 48 h treatment
M14 cells = test: Time-lapse microscopy, M14 cell morphology and growth; type: cell-based, human; settings: 48 h treatment

COc1cc(Sc2c[nH]c3ccccc23)cc(OC)c1OC [Compound 3]
IC50 [1]: 34 ± 9 nM

COC(=O)c1[nH]c2ccccc2c1Sc1cc(OC)c(OC)c(OC)c1 [Compound 6]
IC50 [1]: 25 ± 1 nM

COc1cc(Sc2c[nH]c3ccc(Cl)cc23)cc(OC)c1OC [Compound 12]
IC50 [1]: 77 ± 7 nM

CCOC(=O)c1[nH]c2ccc(Cl)cc2c1Sc1cc(OC)c(OC)c(OC)c1 [Compound 18]
IC50 [1]: 110 ± 2 nM

COc1cc(Cn2cccc2C(=O)O)cc(OC)c1OC [Compound 54, 1-(3,4,5-Trimethoxybenzyl)-1H-pyrrole-2-carboxylic acid]
effect on viability/growth of BY4741 strain cells [2]: effectively inhibited growth; also recorded: strongly reduced the viability
serial dilution to which cell growth was limited [2]: first dilution

(5-Bromo-1H-indol-3-yl)(3,4,5-trimethoxyphenyl)methanone [Compound 25]
inhibition colchicine binding (% ± SD) (tubulin): 45±5%

(5-Methoxy-1H-indol-3-yl)-(3,4,5-trimethoxyphenyl)methanone [Compound 34]
inhibition colchicine binding (% ± SD) (tubulin): 32±7%

Ethyl 5-Bromo-3-(3,4,5-trimethoxybenzoyl)-1H-indole-2-carboxylate [Compound 31]
inhibition colchicine binding (% ± SD) (tubulin): 58±2%

Ethyl 5-Bromo-3-(3,4,5-trimethoxybenzyl)-1H-indole-2-carboxylate [Compound 32]
inhibition colchicine binding (% ± SD) (tubulin): 53±4%

Ethyl 5-Bromo-3-(3,4,5-trimethoxyphenylthio)-1H-indole-2-carboxylate [Compound 30]
inhibition colchicine binding (% ± SD) (tubulin): 62±7%

Ethyl 5-Methoxy-3-(3,4,5-trimethoxybenzoyl)-1H-indole-2-carboxylate [Compound 43]
inhibition colchicine binding (% ± SD) (tubulin): 49±4%

Ethyl 5-Methoxy-3-(3,4,5-trimethoxybenzyl)-1H-indole-2-carboxylate [Compound 45]
inhibition colchicine binding (% ± SD) (tubulin): 42±4%

Methyl 5-Bromo-3-(3,4,5-trimethoxybenzoyl)-1H-indole-2-carboxylate [Compound 28]
inhibition colchicine binding (% ± SD) (tubulin): 67±4%
% of cell proliferation, HeLa ([3]; 0.5 μM): 41±1.1%
% of cell proliferation, HeLa ([3]; 1 μM): 47±0.4%
% of cell proliferation, HCT116/chr3 ([4]; 0.5 μM): 59±0.2%
% of cell proliferation, HCT116/chr3 ([4]; 1 μM): 66±3.5%
IC50 [5]: 131 ± 3 nM
IC50 [6]: 191 ± 7 nM
IC50 [7]: 55 ± 40 nM
IC50 [8]: 110 ± 60 nM
IC50 [9]: 280 ± 40 nM
IC50 [10]: 150 nM

Methyl 5-Bromo-3-(3,4,5-trimethoxybenzyl)-1H-indole-2-carboxylate [Compound 29]
inhibition colchicine binding (% ± SD) (tubulin): 59±7%
% of cell proliferation, HeLa ([3]; 0.5 μM): 52±0.4%
% of cell proliferation, HeLa ([3]; 1 μM): 45±1.6%
% of cell proliferation, HCT116/chr3 ([4]; 0.5 μM): 51±4.6%
% of cell proliferation, HCT116/chr3 ([4]; 1 μM): 51±1.6%
IC50 [5]: 160 ± 5 nM
IC50 [11]: 120 ± 10 nM
IC50 [6]: 159 ± 10 nM
IC50 [7]: 35 ± 7 nM
IC50 [8]: 270 ± 100 nM
IC50 [9]: 230 ± 100 nM
IC50 [10]: 140 ± 20 nM
effect on viability/growth of BY4741 strain cells [2]: significant BY4741 inhibition
serial dilution to which cell growth was limited [2]: third dilution

Methyl 5-Bromo-3-(3,4,5-trimethoxyphenylthio)-1H-indole-2-carboxylate [Compound 27]
inhibition colchicine binding (% ± SD) (tubulin): 75±3%
% of cell proliferation, HeLa ([3]; 0.5 μM): 53±0.1%
% of cell proliferation, HeLa ([3]; 1 μM): 60±0.1%
% of cell proliferation, HCT116/chr3 ([4]; 0.5 μM): 57±0.9%
% of cell proliferation, HCT116/chr3 ([4]; 1 μM): 62±1.9%
IC50 [5]: 189 ± 5 nM
IC50 [11]: 155 ± 9 nM
IC50 [6]: 177 ± 10 nM
IC50 [7]: 100 ± 30 nM
IC50 [8]: 280 ± 30 nM
IC50 [9]: 230 ± 100 nM
IC50 [10]: 140 ± 20 nM

Methyl 5-Methoxy-3-(3,4,5-trimethoxybenzoyl)-1H-indole-2-carboxylate [Compound 39]
inhibition colchicine binding (% ± SD) (tubulin): 78±6%
% of cell proliferation, HeLa ([3]; 0.5 μM): 55±0.7%
% of cell proliferation, HeLa ([3]; 1 μM): 54±0.3%
% of cell proliferation, HCT116/chr3 ([4]; 0.5 μM): 57±3.4%
% of cell proliferation, HCT116/chr3 ([4]; 1 μM): 55±1.2%
IC50 [5]: 140 ± 1 nM
IC50 [11]: 100 ± 5 nM
IC50 [6]: 155 ± 10 nM
IC50 [7]: 35 ± 7 nM
IC50 [8]: 190 ± 20 nM
IC50 [9]: 95 ± 80 nM
IC50 [10]: 110 ± 60 nM
effect on viability/growth of BY4741 strain cells [2]: significant inhibitory effects
effect on HEK cell morphology (HEK cells): significant morphologic changes
effect on M14 cell morphology (M14 cells): significant morphologic changes

Methyl 5-Methoxy-3-(3,4,5-trimethoxybenzyl)-1H-indole-2-carboxylate [Compound 41]
inhibition colchicine binding (% ± SD) (tubulin): 59±1%
% of cell proliferation, HeLa ([3]; 0.5 μM): 52±0.7%
% of cell proliferation, HeLa ([3]; 1 μM): 51±0.2%
% of cell proliferation, HCT116/chr3 ([4]; 0.5 μM): 69±6.7%
% of cell proliferation, HCT116/chr3 ([4]; 1 μM): 69±0.3%
IC50 [5]: 181 ± 3 nM
IC50 [11]: 137 ± 5 nM
IC50 [6]: 189 ± 5 nM
IC50 [7]: 70 ± 10 nM
IC50 [8]: 190 ± 200 nM
IC50 [9]: 130 ± 100 nM
IC50 [10]: 170 ± 50 nM
effect on HEK cell morphology (HEK cells): significant morphologic changes
effect on M14 cell morphology (M14 cells): significant morphologic changes

methyl 5-methoxy-3-(3,4,5-trimethoxyphenylthio)-1H-indole-2-carboxylate [Compound 36]
effect on viability/growth of BY4741 strain cells [2]: significant inhibitory effects
